Test results taken from ChEMBL document CHEMBL1781905, “Discovery and optimization of N-acyl and N-aroylpyrazolines as B-Raf kinase inhibitors” (Bioorg Med Chem Lett, 2010).

Assays:
[1] = target: Tyrosine-protein kinase Lck (Homo sapiens) (UniProt P06239); assay: Inhibition of LCK
[2] = Inhibition of CK2
[3] = Inhibition of CAMK2
[4] = Inhibition of PKA
[5] = target: Fibroblast growth factor receptor 1 (Homo sapiens, UniProt P11362); assay: Inhibition of FGFR1
[6] = target: Mast/stem cell growth factor receptor Kit (Homo sapiens, UniProt P10721); assay: Inhibition of KIT2
[7] = target: Cyclin-dependent kinase 1 (Homo sapiens, UniProt P06493); assay: Inhibition of CDK1
[8] = target: T1, Receptor-type tyrosine-protein kinase FLT3 (Homo sapiens, UniProt P36888); assay: Inhibition of FLT3
T1 sequence (P36888 whole entry): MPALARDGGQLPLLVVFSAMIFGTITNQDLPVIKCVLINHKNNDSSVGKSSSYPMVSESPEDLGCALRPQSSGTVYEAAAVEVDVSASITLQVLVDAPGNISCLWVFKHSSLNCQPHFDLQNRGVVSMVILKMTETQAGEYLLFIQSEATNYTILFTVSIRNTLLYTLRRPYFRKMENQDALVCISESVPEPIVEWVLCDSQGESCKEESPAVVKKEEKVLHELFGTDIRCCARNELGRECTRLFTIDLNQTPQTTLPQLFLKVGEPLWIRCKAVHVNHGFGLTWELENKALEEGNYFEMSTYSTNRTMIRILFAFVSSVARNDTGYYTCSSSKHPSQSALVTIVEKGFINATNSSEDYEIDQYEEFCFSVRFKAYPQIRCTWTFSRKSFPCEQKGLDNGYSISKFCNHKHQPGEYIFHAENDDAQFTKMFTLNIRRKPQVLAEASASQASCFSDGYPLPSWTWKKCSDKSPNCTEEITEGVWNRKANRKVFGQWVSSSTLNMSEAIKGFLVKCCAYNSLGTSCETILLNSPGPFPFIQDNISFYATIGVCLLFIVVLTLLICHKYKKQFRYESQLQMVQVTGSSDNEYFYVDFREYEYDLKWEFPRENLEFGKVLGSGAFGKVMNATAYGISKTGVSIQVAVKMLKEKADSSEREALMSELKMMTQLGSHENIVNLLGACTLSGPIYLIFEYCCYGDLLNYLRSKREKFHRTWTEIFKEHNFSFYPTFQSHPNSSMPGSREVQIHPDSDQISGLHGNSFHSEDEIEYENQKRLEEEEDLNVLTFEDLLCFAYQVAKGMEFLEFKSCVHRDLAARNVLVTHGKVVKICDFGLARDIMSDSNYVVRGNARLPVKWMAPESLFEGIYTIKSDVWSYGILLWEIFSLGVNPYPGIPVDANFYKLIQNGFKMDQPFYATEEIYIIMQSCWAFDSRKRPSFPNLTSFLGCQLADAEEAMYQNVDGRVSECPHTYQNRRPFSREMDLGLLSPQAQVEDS

[9] = target: Cyclin-dependent kinase 2 (Homo sapiens, UniProt P24941); assay: Inhibition of CDK2
[10] = target: Vascular endothelial growth factor receptor 2 (Homo sapiens, UniProt P35968); assay: Inhibition of KDR
[11] = target: Macrophage colony-stimulating factor 1 receptor (Homo sapiens, UniProt P07333); assay: Inhibition of CSF1R
[12] = target: T2, Serine/threonine-protein kinase Chk1 (Homo sapiens, UniProt O14757); assay: Inhibition of Chk1
T2 sequence (O14757 whole entry): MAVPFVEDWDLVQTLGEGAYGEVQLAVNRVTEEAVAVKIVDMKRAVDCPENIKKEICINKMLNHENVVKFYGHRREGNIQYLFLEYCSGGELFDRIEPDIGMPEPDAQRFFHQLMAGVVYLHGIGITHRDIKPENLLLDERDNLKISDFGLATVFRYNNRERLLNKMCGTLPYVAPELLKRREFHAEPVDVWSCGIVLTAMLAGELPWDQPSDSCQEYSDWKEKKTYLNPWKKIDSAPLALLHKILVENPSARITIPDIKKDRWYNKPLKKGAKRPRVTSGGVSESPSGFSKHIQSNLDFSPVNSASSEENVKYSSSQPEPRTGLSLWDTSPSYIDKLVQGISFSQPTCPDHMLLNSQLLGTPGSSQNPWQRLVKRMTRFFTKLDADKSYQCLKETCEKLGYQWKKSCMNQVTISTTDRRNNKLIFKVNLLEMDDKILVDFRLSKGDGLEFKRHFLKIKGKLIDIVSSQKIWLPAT

[13] = target: Serine/threonine-protein kinase Chk2 (Homo sapiens, UniProt O96017); assay: Inhibition of Chk2
[14] = target: T3, Serine/threonine-protein kinase B-raf (Homo sapiens, UniProt P15056, V600E); assay: Inhibition of human B-Raf V600E mutant after 3 hrs
Outline: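 Radiometric assay using 20 nM B-Raf V600E. It measures phosphorylation of a biotinylated surrogate peptide by ³³P-ATP in 50 mM HEPES pH 7.5 with 10 mM DTT and 50 mM MnCl₂ at 30 °C for 3 h. The reaction is stopped with 100 mM EDTA, captured 2 h on a streptavidin FlashPlate and scintillation-counted.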

[15] = target: T3, Serine/threonine-protein kinase B-raf; assay: Inhibition of B-Raf V600E mutant-mediated ERK phosphorylation in human A375 cells after 3 hrs by immunoblotting method; assay type: cell-based, A-375; conditions: in the assay text read “whole cell ELISA” for “immunoblotting method”
Outline: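 A375 (B-Raf V600E) cells are seeded overnight, then exposed to inhibitors for 3 h at 37 °C. Cells are fixed, permeabilized and blocked overnight. They are probed 1 h with anti-phospho-ERK antibody, then with HRP-linked reagent. The TMB substrate is read as optical density at 650 nm.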

Homo sapiens = organism: Homo sapiens; assay: Selectivity ratio of IC50 for wild type human B-Raf to IC50 for human B-Raf V600E mutant
[16] = target: RAC-beta serine/threonine-protein kinase (Homo sapiens, UniProt P31751); assay: Inhibition of AKT2

T3 sequence (P15056 2-766 V600E limits assumed): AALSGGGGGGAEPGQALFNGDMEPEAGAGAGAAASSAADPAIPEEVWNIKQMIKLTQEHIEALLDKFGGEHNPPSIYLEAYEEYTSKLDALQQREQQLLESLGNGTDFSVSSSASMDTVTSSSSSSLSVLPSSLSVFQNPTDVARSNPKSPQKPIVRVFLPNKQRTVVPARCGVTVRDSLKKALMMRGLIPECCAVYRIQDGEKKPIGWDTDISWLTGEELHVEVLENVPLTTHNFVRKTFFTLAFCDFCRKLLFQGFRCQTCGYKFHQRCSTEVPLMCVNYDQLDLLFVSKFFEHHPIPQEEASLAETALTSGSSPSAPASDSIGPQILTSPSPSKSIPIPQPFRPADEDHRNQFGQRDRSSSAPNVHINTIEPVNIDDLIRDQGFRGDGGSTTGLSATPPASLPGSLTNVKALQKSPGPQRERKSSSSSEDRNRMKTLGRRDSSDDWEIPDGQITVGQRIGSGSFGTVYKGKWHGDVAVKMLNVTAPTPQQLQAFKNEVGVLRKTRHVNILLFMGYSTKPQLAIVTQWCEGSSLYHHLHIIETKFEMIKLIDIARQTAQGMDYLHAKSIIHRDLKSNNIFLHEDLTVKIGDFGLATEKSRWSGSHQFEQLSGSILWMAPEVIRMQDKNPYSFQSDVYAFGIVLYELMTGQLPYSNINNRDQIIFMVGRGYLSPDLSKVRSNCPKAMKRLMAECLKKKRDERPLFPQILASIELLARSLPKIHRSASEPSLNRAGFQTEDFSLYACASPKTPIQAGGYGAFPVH
Chain of Macrophage colony-stimulating factor 1 receptor (P07333 whole entry): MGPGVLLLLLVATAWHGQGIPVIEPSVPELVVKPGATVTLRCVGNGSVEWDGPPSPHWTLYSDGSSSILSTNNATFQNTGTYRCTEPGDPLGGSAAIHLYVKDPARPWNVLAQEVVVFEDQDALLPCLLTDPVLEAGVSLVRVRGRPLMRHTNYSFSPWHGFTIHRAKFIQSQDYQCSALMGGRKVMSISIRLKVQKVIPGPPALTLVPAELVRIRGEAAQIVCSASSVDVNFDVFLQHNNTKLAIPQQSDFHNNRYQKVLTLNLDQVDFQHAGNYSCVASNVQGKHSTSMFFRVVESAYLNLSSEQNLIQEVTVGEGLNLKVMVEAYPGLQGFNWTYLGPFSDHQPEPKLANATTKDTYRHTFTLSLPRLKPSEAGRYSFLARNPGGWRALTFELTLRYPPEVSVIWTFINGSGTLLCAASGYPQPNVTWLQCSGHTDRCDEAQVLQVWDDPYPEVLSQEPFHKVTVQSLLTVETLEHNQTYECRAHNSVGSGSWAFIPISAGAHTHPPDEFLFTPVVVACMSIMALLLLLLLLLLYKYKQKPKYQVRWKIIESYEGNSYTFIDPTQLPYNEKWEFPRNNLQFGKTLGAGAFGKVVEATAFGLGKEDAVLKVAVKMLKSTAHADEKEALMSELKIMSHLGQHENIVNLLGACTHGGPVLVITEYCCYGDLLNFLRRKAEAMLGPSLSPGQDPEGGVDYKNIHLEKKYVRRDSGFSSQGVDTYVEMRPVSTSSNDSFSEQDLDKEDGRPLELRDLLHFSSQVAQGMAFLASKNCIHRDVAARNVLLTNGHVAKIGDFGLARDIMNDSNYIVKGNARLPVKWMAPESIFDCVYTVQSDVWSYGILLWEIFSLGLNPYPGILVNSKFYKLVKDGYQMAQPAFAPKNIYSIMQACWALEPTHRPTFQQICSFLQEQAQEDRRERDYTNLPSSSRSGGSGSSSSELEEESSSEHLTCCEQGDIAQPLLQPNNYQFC
Chain of Mast/stem cell growth factor receptor Kit (P10721 whole entry): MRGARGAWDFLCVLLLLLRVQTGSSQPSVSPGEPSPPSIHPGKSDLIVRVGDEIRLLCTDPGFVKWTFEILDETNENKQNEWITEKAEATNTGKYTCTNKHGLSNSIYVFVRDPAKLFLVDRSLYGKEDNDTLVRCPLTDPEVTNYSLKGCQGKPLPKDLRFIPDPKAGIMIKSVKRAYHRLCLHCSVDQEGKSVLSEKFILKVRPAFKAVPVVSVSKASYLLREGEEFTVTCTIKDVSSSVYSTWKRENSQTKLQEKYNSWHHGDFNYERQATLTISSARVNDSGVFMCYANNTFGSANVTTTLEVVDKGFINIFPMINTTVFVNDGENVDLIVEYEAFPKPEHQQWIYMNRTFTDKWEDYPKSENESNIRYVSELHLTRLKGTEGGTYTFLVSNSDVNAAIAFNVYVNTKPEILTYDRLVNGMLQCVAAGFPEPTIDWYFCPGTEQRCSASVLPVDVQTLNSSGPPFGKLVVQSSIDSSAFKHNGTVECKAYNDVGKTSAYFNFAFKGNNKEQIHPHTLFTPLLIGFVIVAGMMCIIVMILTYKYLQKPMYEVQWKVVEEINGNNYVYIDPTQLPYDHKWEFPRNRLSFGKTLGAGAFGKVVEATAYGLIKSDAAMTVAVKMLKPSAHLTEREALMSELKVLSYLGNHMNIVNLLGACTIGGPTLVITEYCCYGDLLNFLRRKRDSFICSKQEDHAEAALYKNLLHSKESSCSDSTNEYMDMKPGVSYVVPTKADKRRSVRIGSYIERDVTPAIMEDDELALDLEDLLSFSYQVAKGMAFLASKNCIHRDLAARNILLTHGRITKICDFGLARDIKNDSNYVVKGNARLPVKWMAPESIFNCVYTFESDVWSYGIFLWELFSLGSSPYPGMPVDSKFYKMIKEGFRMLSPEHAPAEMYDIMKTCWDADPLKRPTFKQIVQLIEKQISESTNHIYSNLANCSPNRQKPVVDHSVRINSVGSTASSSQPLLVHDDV
Chain of Vascular endothelial growth factor receptor 2 (P35968 whole entry): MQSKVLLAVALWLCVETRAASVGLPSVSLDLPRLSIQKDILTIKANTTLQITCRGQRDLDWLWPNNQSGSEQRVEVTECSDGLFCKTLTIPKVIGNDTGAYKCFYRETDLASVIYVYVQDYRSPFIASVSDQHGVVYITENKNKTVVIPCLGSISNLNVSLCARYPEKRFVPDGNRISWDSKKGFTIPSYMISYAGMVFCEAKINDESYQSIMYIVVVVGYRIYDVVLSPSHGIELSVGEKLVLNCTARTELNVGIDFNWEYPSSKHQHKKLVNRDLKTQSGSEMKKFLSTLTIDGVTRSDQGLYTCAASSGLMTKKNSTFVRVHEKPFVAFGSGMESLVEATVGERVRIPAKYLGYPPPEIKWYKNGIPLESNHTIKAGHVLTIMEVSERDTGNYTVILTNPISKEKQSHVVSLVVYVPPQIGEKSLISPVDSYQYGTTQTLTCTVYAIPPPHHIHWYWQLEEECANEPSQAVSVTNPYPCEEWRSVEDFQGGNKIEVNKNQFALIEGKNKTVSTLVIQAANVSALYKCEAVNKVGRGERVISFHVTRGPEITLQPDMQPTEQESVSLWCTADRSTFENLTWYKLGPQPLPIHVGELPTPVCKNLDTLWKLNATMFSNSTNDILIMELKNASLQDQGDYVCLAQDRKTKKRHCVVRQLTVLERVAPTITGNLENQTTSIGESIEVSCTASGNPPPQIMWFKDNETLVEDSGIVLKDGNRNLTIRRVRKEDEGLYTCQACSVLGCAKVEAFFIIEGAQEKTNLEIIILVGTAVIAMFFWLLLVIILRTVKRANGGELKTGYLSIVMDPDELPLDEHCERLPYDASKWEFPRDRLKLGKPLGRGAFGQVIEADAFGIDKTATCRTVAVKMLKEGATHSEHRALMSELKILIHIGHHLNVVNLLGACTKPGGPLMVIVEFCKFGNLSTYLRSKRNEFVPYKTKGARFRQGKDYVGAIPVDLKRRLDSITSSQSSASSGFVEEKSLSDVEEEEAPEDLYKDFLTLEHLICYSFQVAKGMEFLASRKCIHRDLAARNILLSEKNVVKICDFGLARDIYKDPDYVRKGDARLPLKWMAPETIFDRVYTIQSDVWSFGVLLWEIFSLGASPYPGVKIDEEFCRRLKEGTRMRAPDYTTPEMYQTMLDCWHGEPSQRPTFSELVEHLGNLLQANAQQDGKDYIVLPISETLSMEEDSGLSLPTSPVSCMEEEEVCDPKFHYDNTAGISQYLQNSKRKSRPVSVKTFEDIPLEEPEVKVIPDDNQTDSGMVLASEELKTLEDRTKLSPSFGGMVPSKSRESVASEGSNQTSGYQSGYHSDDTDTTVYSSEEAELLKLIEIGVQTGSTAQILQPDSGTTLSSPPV
Chain of Fibroblast growth factor receptor 1 (P11362 whole entry): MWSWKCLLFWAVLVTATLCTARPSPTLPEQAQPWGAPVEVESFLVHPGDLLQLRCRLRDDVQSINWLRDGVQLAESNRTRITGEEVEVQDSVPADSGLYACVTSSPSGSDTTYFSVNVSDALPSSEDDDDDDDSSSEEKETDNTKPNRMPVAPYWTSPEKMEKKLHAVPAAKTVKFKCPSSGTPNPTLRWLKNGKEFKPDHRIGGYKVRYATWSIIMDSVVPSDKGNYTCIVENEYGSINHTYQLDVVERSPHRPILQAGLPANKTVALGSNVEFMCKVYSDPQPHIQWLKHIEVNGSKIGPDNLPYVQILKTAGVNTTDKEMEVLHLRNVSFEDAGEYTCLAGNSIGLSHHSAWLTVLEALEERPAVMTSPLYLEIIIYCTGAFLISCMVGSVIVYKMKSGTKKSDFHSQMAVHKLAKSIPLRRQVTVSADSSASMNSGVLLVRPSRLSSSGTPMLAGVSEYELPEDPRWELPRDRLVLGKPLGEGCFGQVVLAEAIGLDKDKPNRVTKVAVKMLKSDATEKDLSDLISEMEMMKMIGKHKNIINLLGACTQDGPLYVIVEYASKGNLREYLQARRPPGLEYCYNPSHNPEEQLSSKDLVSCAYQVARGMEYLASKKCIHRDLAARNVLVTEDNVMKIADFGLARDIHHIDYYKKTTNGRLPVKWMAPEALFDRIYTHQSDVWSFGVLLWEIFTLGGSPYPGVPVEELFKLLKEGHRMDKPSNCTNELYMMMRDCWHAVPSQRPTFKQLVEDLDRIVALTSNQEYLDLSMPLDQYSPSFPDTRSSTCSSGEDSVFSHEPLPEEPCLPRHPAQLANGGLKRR

SMILES	IC50 [14] [nM]	IC50 [15] [nM]	also measured
O=C(c1ccco1)N1N=C(c2cccnc2)CC1c1ccccc1O (configuration not stated)			IC50 [1]: > 10000 nM; IC50 [2]: > 10000 nM; IC50 [3]: > 10000 nM; IC50 [4]: > 10000 nM; IC50 [5]: > 10000 nM; IC50 [6]: > 10000 nM; IC50 [7]: > 10000 nM; IC50 [8]: > 10000 nM; IC50 [9]: > 10000 nM; IC50 [10]: > 10000 nM; IC50 [11]: > 10000 nM; IC50 [12]: > 10000 nM; IC50 [13]: > 10000 nM
O=C(c1ccc(F)cc1C(F)(F)F)N1N=C(c2cccnc2)CC1c1ccccc1O (configuration not stated)	> 10000		
O=C(c1cc(-c2ccccc2O)on1)N1N=C(c2cccnc2)CC1c1ccccc1O (configuration not stated)	14.3	130	
O=C(c1ccc(-c2ccccc2)o1)N1N=C(c2cccnc2)CC1c1ccccc1O (configuration not stated)	16	1700	
O=C(c1ccc(F)c(C(F)(F)F)c1)N1N=C(c2cccnc2)CC1c1ccccc1O (configuration not stated)	200	3800	
O=C(c1cncc(-c2cccs2)c1)N1N=C(c2cccnc2)CC1c1ccccc1O (configuration not stated)	260	> 10000	
O=C(c1ccc(-c2cccnc2)s1)N1N=C(c2cccnc2)CC1c1ccccc1O (configuration not stated) [listing 1 of 2 here]			Ratio IC50 (Homo sapiens): < 2
CCOc1cccc2cc(C(=O)N3N=C(c4cccnc4)CC3c3ccccc3O)oc12 (configuration not stated)	25.7	3500	IC50 [16]: > 10000 nM; IC50 [5]: > 10000 nM; IC50 [6]: > 10000 nM; IC50 [8]: > 10000 nM; IC50 [10]: > 10000 nM; IC50 [11]: > 10000 nM
Cc1nc(-c2cccnc2)sc1C(=O)N1N=C(c2cccnc2)CC1c1ccccc1O (configuration not stated)	8.1	940	
O=C(c1cc(-c2ccc(Cl)cc2)cs1)N1N=C(c2cccnc2)CC1c1ccccc1O (configuration not stated)	216		
O=C(c1ccc(-c2cccnc2)s1)N1N=C(c2cccnc2)CC1c1ccccc1O (configuration not stated) [listing 2 of 2 here]	18.7	180	
COc1ccc(-c2ccc(C(=O)N3N=C(c4cccnc4)CC3c3ccccc3O)o2)cc1 (configuration not stated)	18	3700	
O=C(c1ccc(C(F)(F)F)c(F)c1)N1N=C(c2cccnc2)CC1c1ccccc1O (configuration not stated)	660		
O=C(c1ccc(-c2cccnc2)s1)N1N=C(c2cccnc2)CC1c1ccccc1O (single isomer, unassigned; early eluting)	1200	14000	
O=C(c1[nH]nc2c1CCC2)N1N=C(c2cccnc2)CC1c1ccccc1O (configuration not stated)	7	350	
O=C(c1cc(-c2ccccc2)on1)N1N=C(c2cccnc2)CC1c1ccccc1O (configuration not stated)	8	810	
O=C(c1cccc(Oc2ccccc2)c1)N1N=C(c2cccnc2)CC1c1ccccc1O (configuration not stated)	156		
Cc1ccc(-c2ccc(C(=O)N3N=C(c4cccnc4)CC3c3ccccc3O)o2)cc1 (configuration not stated)	58	2400	
O=C(c1cc(-c2ccc3c(c2)OCO3)on1)N1N=C(c2cccnc2)CC1c1ccccc1O (configuration not stated)	8.6	600	
Cc1nc(-c2ccccc2)sc1C(=O)N1N=C(c2cccnc2)CC1c1ccccc1O (configuration not stated)	37.9	1300	
O=C(c1cc(F)cc(C(F)(F)F)c1)N1N=C(c2cccnc2)CC1c1ccccc1O (configuration not stated)	110	9500	
O=C(c1ccc(-c2ccc(Cl)cc2)s1)N1N=C(c2cccnc2)CC1c1ccccc1O (configuration not stated)	140		
O=C(c1ccc(-c2ccccc2)[nH]1)N1N=C(c2cccnc2)CC1c1ccccc1O (configuration not stated)	41.5	1100	
